Test results taken from ChEMBL document CHEMBL4680175, “Sulfonamide-based ring-fused analogues for CAN508 as novel carbonic anhydrase inhibitors endowed with antitumor activity: Design, synthesis, and in vitro biological evaluation” (Eur J Med Chem, 2020).
pIC50, pKi: −log10 of the molar value. The source made the active and inactive calls. The calls are words filed in the database; no cut-off is given here.

Columns and labels:
SK-MEL-2 = assay: Antitumor activity against human SK-MEL-2 cells assessed as cell growth inhibition at 10 uM incubated for 48 hrs by sulforhodamine B assay; format: functional; settings: read-out: GI
Summary of the method: (§1)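 NCI Drug Evaluation Branch protocol: primary single-dose screen at 10 μM across a 57-line human cancer panel. Drug exposure is 48 h. Cell growth and viability are read by sulforhodamine B assay. Data are given as a mean graph of percent growth of treated cells and reported as percentage growth inhibition (GI%).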

MDA-MB-231 = assay: Antitumor activity against human MDA-MB-231/ATCC cells assessed as cell growth inhibition at 10 uM incubated for 48 hrs by sulforhodamine B assay; format: functional; settings: read-out: GI; summary of the method: as §1
RPMI-8226 = assay: Antitumor activity against human RPMI8226 cells assessed as cell growth inhibition at 10 uM incubated for 48 hrs by sulforhodamine B assay; format: functional; settings: read-out: GI; summary of the method: as §1
OVCAR-3 = assay: Antitumor activity against human OVCAR-3 cells assessed as cell growth inhibition at 10 uM incubated for 48 hrs by sulforhodamine B assay; format: functional; settings: read-out: GI; summary of the method: as §1
K562 = assay: Antitumor activity against human K562 cells assessed as cell growth inhibition at 10 uM incubated for 48 hrs by sulforhodamine B assay; format: functional; settings: read-out: GI; summary of the method: as §1
U-251 = assay: Antitumor activity against human U251 cells assessed as cell growth inhibition at 10 uM incubated for 48 hrs by sulforhodamine B assay; format: functional; settings: read-out: GI
Summary of the method: (§2)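 NCI one-dose screen: 57-cell-line panel exposed at 10 μM for 48 h, Drug Evaluation Branch protocol. Growth and viability read by sulforhodamine B; data given as percent growth inhibition from the mean-graph of percent growth of treated cells.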

MCF7 = assay: Antitumor activity against human MCF7 cells assessed as cell growth inhibition at 10 uM incubated for 48 hrs by sulforhodamine B assay; format: functional; settings: read-out: GI; summary of the method: as §1
HCT-116 = assay: Antitumor activity against human HCT116 cells assessed as cell growth inhibition at 10 uM incubated for 48 hrs by sulforhodamine B assay; format: functional; settings: read-out: GI; summary of the method: as §1
Carbonic anhydrase 2 = Carbonic anhydrase 2 (Homo sapiens, UniProt P00918); assay: Inhibition of recombinant human carbonic anhydrase 2 preincubated with enzyme for 15 mins by phenol red dye based stopped flow CO2 hydrase assay
IGROV-1 = assay: Antitumor activity against human IGROV1 cells assessed as cell growth inhibition at 10 uM incubated for 48 hrs by sulforhodamine B assay; format: functional; settings: read-out: GI; summary of the method: as §1
LOX IMVI = assay: Antitumor activity against human LOX IMVI cells assessed as cell growth inhibition at 10 uM incubated for 48 hrs by sulforhodamine B assay; format: functional; settings: read-out: GI; summary of the method: as §1
NCI-H226 = assay: Antitumor activity against human NCI-H226 assessed as cell growth inhibition at 10 uM incubated for 48 hrs by sulforhodamine B assay; format: functional; settings: read-out: GI; summary of the method: as §1
Carbonic anhydrase 12 = Carbonic anhydrase 12 (Homo sapiens, UniProt O43570); assay: Inhibition of recombinant human carbonic anhydrase 12 preincubated with enzyme for 15 mins by phenol red dye based stopped flow CO2 hydrase assay
Sequence of Carbonic anhydrase 12 (O43570 whole entry): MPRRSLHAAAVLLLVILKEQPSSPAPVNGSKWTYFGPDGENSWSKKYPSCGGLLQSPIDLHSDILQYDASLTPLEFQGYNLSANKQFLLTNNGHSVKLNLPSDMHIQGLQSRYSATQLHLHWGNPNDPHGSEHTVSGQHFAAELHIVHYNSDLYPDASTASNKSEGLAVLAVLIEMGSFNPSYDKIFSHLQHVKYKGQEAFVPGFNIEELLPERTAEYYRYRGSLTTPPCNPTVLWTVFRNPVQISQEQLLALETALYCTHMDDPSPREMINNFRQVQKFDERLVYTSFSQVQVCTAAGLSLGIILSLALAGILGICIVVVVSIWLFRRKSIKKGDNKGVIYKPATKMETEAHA

MDA-MB-468 = assay: Antitumor activity against human MDA-MB-468 cells assessed as cell growth inhibition at 10 uM incubated for 48 hrs by sulforhodamine B assay; format: functional; settings: read-out: GI; summary of the method: as §1
NCI/ADR-RES = assay: Antitumor activity against human NCI/ADR-RES cells assessed as cell growth inhibition at 10 uM incubated for 48 hrs by sulforhodamine B assay; format: functional, cell-based; summary of the method: as §1
SN12C = assay: Antitumor activity against human SN12C cells assessed as cell growth inhibition at 10 uM incubated for 48 hrs by sulforhodamine B assay; format: functional; settings: read-out: GI; summary of the method: as §1
NCI-H522 = assay: Antitumor activity against human NCI-H522 cells assessed as cell growth inhibition at 10 uM incubated for 48 hrs by sulforhodamine B assay; format: functional; settings: read-out: GI; summary of the method: as §1
UO-31 = assay: Antitumor activity against human UO-31 cells assessed as cell growth inhibition at 10 uM incubated for 48 hrs by sulforhodamine B assay; format: functional; settings: read-out: GI; summary of the method: as §2
RXF 393 = assay: Antitumor activity against human RXF 393 cells assessed as cell growth inhibition at 10 uM incubated for 48 hrs by sulforhodamine B assay; format: functional; settings: read-out: GI; summary of the method: as §1
SF-539 = assay: Antitumor activity against human SF539 cells assessed as cell growth inhibition at 10 uM incubated for 48 hrs by sulforhodamine B assay; format: functional; settings: read-out: GI; summary of the method: as §1
Malme-3M = assay: Antitumor activity against human MALME-3M cells assessed as cell growth inhibition at 10 uM incubated for 48 hrs by sulforhodamine B assay; format: functional; settings: read-out: GI; summary of the method: as §1
SK-MEL-5 = assay: Antitumor activity against human SK-MEL-5 cells assessed as cell growth inhibition at 10 uM incubated for 48 hrs by sulforhodamine B assay; format: functional; settings: read-out: GI; summary of the method: as §1
[1] = target: Cyclin-dependent kinase 2/cyclin E1 (Homo sapiens, UniProt P24941); assay: Inhibition of CDK2/cyclin E (unknown origin) expressed in baculovirus infected Sf21 insect cells using histone H1 as substrate in presence of [gamma33P]ATP
HOP-92 = assay: Antitumor activity against human HOP92 cells assessed as cell growth inhibition at 10 uM incubated for 48 hrs by sulforhodamine B assay; format: functional; settings: read-out: GI; summary of the method: as §1
SNB-75 = assay: Antitumor activity against human SNB-75 cells assessed as cell growth inhibition at 10 uM incubated for 48 hrs by sulforhodamine B assay; format: functional; settings: read-out: GI; summary of the method: as §2
NCI-H322M = assay: Antitumor activity against human NCI-H322M cells assessed as cell growth inhibition at 10 uM incubated for 48 hrs by sulforhodamine B assay; format: functional; settings: read-out: GI; summary of the method: as §1
Hs-578T = assay: Antitumor activity against human HS 578T cells assessed as cell growth inhibition at 10 uM incubated for 48 hrs by sulforhodamine B assay; format: functional; settings: read-out: GI; summary of the method: as §1
Carbonic anhydrase 9 = Carbonic anhydrase 9 (Homo sapiens, UniProt Q16790); assay: Inhibition of recombinant human carbonic anhydrase 9 preincubated with enzyme for 15 mins by phenol red dye based stopped flow CO2 hydrase assay
OVCAR-8 = assay: Antitumor activity against human OVCAR-8 cells assessed as cell growth inhibition at 10 uM incubated for 48 hrs by sulforhodamine B assay; format: functional; settings: read-out: GI; summary of the method: as §1
PC-3 = assay: Antitumor activity against human PC-3 cells assessed as cell growth inhibition at 10 uM incubated for 48 hrs by sulforhodamine B assay; format: functional; settings: read-out: GI; summary of the method: as §1
MOLT-4 = assay: Antitumor activity against human MOLT4 cells assessed as cell growth inhibition at 10 uM incubated for 48 hrs by sulforhodamine B assay; format: functional; settings: read-out: GI; summary of the method: as §1
T47D = assay: Antitumor activity against human T-47D cells assessed as cell growth inhibition at 10 uM incubated for 48 hrs by sulforhodamine B assay; format: functional; settings: read-out: GI; summary of the method: as §2
CCRF-CEM = assay: Antitumor activity against human CCRF-CEM cells assessed as cell growth inhibition at 10 uM incubated for 48 hrs by sulforhodamine B assay; format: functional; settings: read-out: GI; summary of the method: as §1
KM12 = assay: Antitumor activity against human KM12 cells assessed as cell growth inhibition at 10 uM incubated for 48 hrs by sulforhodamine B assay; format: functional; settings: read-out: GI; summary of the method: as §1
NCI-H460 = assay: Antitumor activity against human NCI-H460 cells assessed as cell growth inhibition at 10 uM incubated for 48 hrs by sulforhodamine B assay; format: functional; settings: read-out: GI; summary of the method: as §1
CAKI-1 = assay: Antitumor activity against human CAKI-1 cells assessed as cell growth inhibition at 10 uM incubated for 48 hrs by sulforhodamine B assay; format: functional; settings: read-out: GI; summary of the method: as §1
DU-145 = assay: Antitumor activity against human DU-145 cells assessed as cell growth inhibition at 10 uM incubated for 48 hrs by sulforhodamine B assay; format: functional; settings: read-out: GI; summary of the method: as §1
BT-549 = assay: Antitumor activity against human BT-549 cells assessed as cell growth inhibition at 10 uM incubated for 48 hrs by sulforhodamine B assay; format: functional; settings: read-out: GI; summary of the method: as §1
SF-268 = assay: Antitumor activity against human SF268 cells assessed as cell growth inhibition at 10 uM incubated for 48 hrs by sulforhodamine B assay; format: functional; settings: read-out: GI; summary of the method: as §1

Row | Compound | inhibition of growth at 10 µM (SK-MEL-2) [%] | inhibition of growth at 10 µM (MDA-MB-231) [%] | inhibition of growth at 10 µM (RPMI-8226) [%] | inhibition of growth at 10 µM (OVCAR-3) [%] | inhibition of growth at 10 µM (K562) [%] | inhibition of growth at 10 µM (U-251) [%] | inhibition of growth at 10 µM (HCT-116) [%] | pKi (Carbonic anhydrase 2) | inhibition of growth at 10 µM (IGROV-1) [%] | inhibition of growth at 10 µM (LOX IMVI) [%] | inhibition of growth at 10 µM (NCI-H226) [%] | pKi (Carbonic anhydrase 12) | inhibition of growth at 10 µM (MDA-MB-468) [%] | Activity (NCI/ADR-RES) | inhibition of growth at 10 µM (SN12C) [%] | inhibition of growth at 10 µM (NCI-H522) [%] | inhibition of growth at 10 µM (UO-31) [%] | inhibition of growth at 10 µM (RXF 393) [%] | inhibition of growth at 10 µM (SF-539) [%] | inhibition of growth at 10 µM (Malme-3M) [%] | other results
1 | N#Cc1c(-c2ccc(F)cc2)nc2c(/N=N/c3ccc(S(N)(=O)=O)cc3)c(N)nn2c1N | 25 | 37 | 60 | 20 | 33 | 28 | 24 | 6.40 | 36 | 28 | 25 | 7.96 | 71 | inactive | 24 | 32 | 38 | 59 | 28 | 20 | inhibition of growth at 10 µM (MCF7): 59%; inhibition of growth at 10 µM (SK-MEL-5): 31%; pIC50 [1]: < 4.90; inhibition of growth at 10 µM (HOP-92): 58%; inhibition of growth at 10 µM (SNB-75): 33%; inhibition of growth at 10 µM (NCI-H322M): 21%; inhibition of growth at 10 µM (Hs-578T): 23%; pKi (Carbonic anhydrase 9): 8.06; inhibition of growth at 10 µM (OVCAR-8): 25%; inhibition of growth at 10 µM (PC-3): 29%; inhibition of growth at 10 µM (MOLT-4): 62%; inhibition of growth at 10 µM (T47D): 48%; inhibition of growth at 10 µM (CCRF-CEM): 51%; inhibition of growth at 10 µM (KM12): 53%
2 | Cc1ccc(-c2cn3nc(N)c(/N=N/c4ccc(S(N)(=O)=O)cc4)c3[nH]2)cc1 | 57 | 42 | 60 | 36 | 48 | 44 | 62 | 7.00 | 80 | 70 | 27 | 7.56 | 48 | inactive | 63 | 57 | 77 | 56 | 56 | 63 | inhibition of growth at 10 µM (NCI-H460): 67%; inhibition of growth at 10 µM (CAKI-1): 86%; inhibition of growth at 10 µM (DU-145): 52%; inhibition of growth at 10 µM (SK-MEL-5): 51%; pIC50 [1]: 4.69; inhibition of growth at 10 µM (HOP-92): 35%; inhibition of growth at 10 µM (SNB-75): 66%; inhibition of growth at 10 µM (NCI-H322M): 69%; inhibition of growth at 10 µM (Hs-578T): 64%; pKi (Carbonic anhydrase 9): 8.03; inhibition of growth at 10 µM (BT-549): 33%; inhibition of growth at 10 µM (SF-268): 49%; inhibition of growth at 10 µM (OVCAR-8): 47%; inhibition of growth at 10 µM (PC-3): 43%; inhibition of growth at 10 µM (MOLT-4): 55%; inhibition of growth at 10 µM (T47D): 39%; inhibition of growth at 10 µM (CCRF-CEM): 54%; inhibition of growth at 10 µM (KM12): 46%
